Assay [1] concerns the target T1, DNA topoisomerase 1 (Homo sapiens) (UniProt P11387).
T1 sequence (whole entry): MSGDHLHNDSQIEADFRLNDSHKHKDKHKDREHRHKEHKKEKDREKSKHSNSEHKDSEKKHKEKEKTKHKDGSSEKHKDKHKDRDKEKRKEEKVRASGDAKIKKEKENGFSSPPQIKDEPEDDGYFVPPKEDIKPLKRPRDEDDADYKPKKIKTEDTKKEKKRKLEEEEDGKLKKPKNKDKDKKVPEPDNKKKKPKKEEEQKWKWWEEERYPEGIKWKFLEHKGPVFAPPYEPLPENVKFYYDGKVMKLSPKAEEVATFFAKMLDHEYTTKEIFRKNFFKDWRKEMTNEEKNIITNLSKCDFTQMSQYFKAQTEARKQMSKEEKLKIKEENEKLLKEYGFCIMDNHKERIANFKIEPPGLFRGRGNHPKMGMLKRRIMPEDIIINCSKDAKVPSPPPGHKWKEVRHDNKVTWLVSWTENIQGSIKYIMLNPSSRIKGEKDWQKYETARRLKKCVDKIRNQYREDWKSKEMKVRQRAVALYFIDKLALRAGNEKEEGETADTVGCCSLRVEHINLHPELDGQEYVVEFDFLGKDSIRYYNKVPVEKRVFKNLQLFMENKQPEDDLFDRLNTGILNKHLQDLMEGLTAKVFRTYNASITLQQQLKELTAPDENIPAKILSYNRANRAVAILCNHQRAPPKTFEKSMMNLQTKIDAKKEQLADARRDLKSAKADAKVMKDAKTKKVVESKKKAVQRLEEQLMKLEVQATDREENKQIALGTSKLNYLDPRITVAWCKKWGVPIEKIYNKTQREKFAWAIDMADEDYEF
As to the kind of experiment: Inhibition of human recombinant topoisomerase 1-mediated DNA cleavage using [32P]-3'-end-labeled 117-bp DNA fragment as substrate at 0.1 to 100 uM after 20 mins by SDS-PAGE analysis. The procedure, abridged: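 Human Top1 expressed in baculovirus and purified. Substrate is a 117-bp oligonucleotide carrying the pBluescript SK(−) cleavage sites, 3′-end-labeled by Klenow fill-in with [α-32P]dGTP. Compound at 0.1, 1, 10, 100 μM; reaction stopped with 0.5% SDS (final) plus formamide loading dye.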

Assay [2] relates to HOP-62. As to the kind of experiment: Growth inhibition of human HOP62 cells after 48 hrs by sulforhodamine B assay. It is filed as functional. The conditions noted are these: HOP-62, 48 h. The procedure, abridged: (§1)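 NCI 60-cell-line screen: cells exposed 48 h to five 10-fold dilutions starting at 100 μM (range 10−4 to 10−8 M), then stained with sulforhodamine B. Optical densities relative to control plotted against log concentration. GI50 interpolated between points above and below 50% growth. Single determinations.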

In assay [3] the test system is HCT-116. As to the kind of experiment: Growth inhibition of human HCT116 cells after 48 hrs by sulforhodamine B assay. The format is functional. The conditions noted are these: HCT-116, 48 h. The procedure, abridged: as §1
In assay [4] the test system is SF-539. Kind of assay: Growth inhibition of human SF539 cells after 48 hrs by sulforhodamine B assay. It is filed as functional. To be noted: SF-539, 48 h. The procedure, abridged: as §1
Assay [5] concerns UACC-62. Kind of assay: Growth inhibition of human UACC62 cells after 48 hrs by sulforhodamine B assay. The format is functional. The conditions noted are these: UACC-62, 48 h. The method, boiled down:
as §1

The subject of assay [6] is OVCAR-3. Kind of assay: Growth inhibition of human OVCAR3 cells after 48 hrs by sulforhodamine B assay. It is filed as functional. To be noted: OVCAR-3, 48 h. The procedure, abridged: as §1
Assay [7] has as its system SN12C. As to the kind of experiment: Growth inhibition of human SN12C cells after 48 hrs by sulforhodamine B assay. It is filed as functional. The method, boiled down:
as §1

Assay [8] relates to DU-145. Kind of assay: Growth inhibition of human DU145 cells after 48 hrs by sulforhodamine B assay. It is filed as functional. The conditions noted are these: DU-145, 48 h. The procedure, abridged:
as §1

Assay [9] has as its system MCF7. As to the kind of experiment: Growth inhibition of human MCF7 cells after 48 hrs by sulforhodamine B assay. The format is functional. To be noted: MCF7, 48 h. The procedure, abridged: as §1
Assay [10] relates to HOP-62. As to the kind of experiment: Growth inhibition of human HOP62 cells at 10 uM after 48 hrs by sulforhodamine B assay. It is filed as functional, cell-based. The method, boiled down: (§2)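 NCI screen single-concentration test at 10 μM, 48 h exposure, sulforhodamine B staining. Optical density read relative to untreated control. Used as initial testing to decide whether multi-dose GI50 testing was warranted.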

The subject of assay [11] is SF-539. Kind of assay: Growth inhibition of human SF539 cells at 10 uM after 48 hrs by sulforhodamine B assay. The format is functional, cell-based. The procedure, abridged:
as §2

The test system of assay [12] is UACC-62. As to the kind of experiment: Growth inhibition of human UACC62 cells at 10 uM after 48 hrs by sulforhodamine B assay. It is filed as functional, cell-based. The procedure, abridged: as §2
Assay [13] has as its system OVCAR-3. Kind of assay: Growth inhibition of human OVCAR3 cells at 10 uM after 48 hrs by sulforhodamine B assay. The format is functional, cell-based. The procedure, abridged:
as §2

Assay [14] relates to SN12C. As to the kind of experiment: Growth inhibition of human SN12C cells at 10 uM after 48 hrs by sulforhodamine B assay. It is filed as functional, cell-based. The method, boiled down:
as §2

Assay [15] relates to DU-145. Kind of assay: Growth inhibition of human DU145 cells at 10 uM after 48 hrs by sulforhodamine B assay. It is filed as functional, cell-based. The method, boiled down:
as §2

Assay [16] concerns MCF7. Kind of assay: Growth inhibition of human MCF7 cells at 10 uM after 48 hrs by sulforhodamine B assay. The format is functional, cell-based. The procedure, abridged:
as §2

For assay [17], the system named is HCT-116. As to the kind of experiment: Growth inhibition of human HCT116 cells at 10 uM after 48 hrs by sulforhodamine B assay. It is filed as functional, cell-based. The procedure, abridged: as §2

Activity calls are given as the source filed them. No cut-off for these calls is given here.

Take `COc1cnc2c(c1)C(=O)c1c-2n(CCCN(C)C)c(=O)c2ccccc12`: the inhibition entry in assay [1] is “Active”. The GI50 was 300 nM in [2]; 340 nM in [3]; 570 nM in [4]; 540 nM in assay [5]; 940 nM in assay [6]; 260 nM in assay [7]. Further, the GI50 in assay [8] was 300 nM; in [9] it was 210 nM.

On to `COc1cnc2c(c1)C(=O)c1c-2n(CCCN2CCOCC2)c(=O)c2cc(OC)c(OC)cc12`, for which the inhibition result in assay [1] was “Active”. Further, the GI50 in assay [2] stood at 240 nM; in [3] it was 330 nM; in assay [4] it was 270 nM; in [5], 220 nM; in assay [6], 310 nM; in assay [7], 340 nM. The GI50 amounted to 340 nM in assay [8] and 100 nM in assay [9].

Consider `COc1cc2c3c(n(CCCN(C)C)c(=O)c2cc1OC)-c1cnccc1C3=O`, for which the inhibition result in assay [1] was “Active”. Also, the “growth inhibition (GI)” value in assay [10], in assay [11], in [12], in [13], in assay [14] and in assay [15] was “Active” each time. Further, the “growth inhibition (GI)” value in [16] was “Active”.

In the case of `CC[C@@]1(O)C(=O)OCc2c1cc1n(c2=O)Cc2cc3ccccc3nc2-1` [CAMPTOTHECIN], in assay [9], the GI50 turned out to be 13 nM.

For `COc1cnc2c(c1)C(=O)c1c-2n(CCCN(C)C)c(=O)c2cc(OC)c(OC)cc12`, the inhibition entry in [1] is “Active”. Also, the GI50 in assay [2] is 920 nM; in assay [3] it was 1500 nM; in assay [4], 1100 nM; in assay [5], 3900 nM; in [6], 2900 nM; in assay [7], 3600 nM. Besides, the GI50 was determined as 880 nM in assay [8] and 130 nM in assay [9].

Regarding `COc1cc2c3c(n(CCCN(C)C)c(=O)c2cc1OC)-c1cccnc1C3=O`, the inhibition entry in assay [1] was “Active”. The “growth inhibition (GI)” value in assay [10], in assay [17], in assay [11], in assay [12], in assay [13] and in assay [14] was “Active” throughout. In addition, the “growth inhibition (GI)” value in assay [15] and in assay [16] was “Active” throughout.

On to `COc1cnc2c(c1)C(=O)c1c-2n(CCCN(C)C)c(=O)c2cc([N+](=O)[O-])ccc12`, for which the inhibition entry in assay [1] is “Active”. In addition, the GI50 in [2] is 54 nM; in [3] it was 74 nM; in assay [4] it was 78 nM; in assay [5] it was 52 nM; in assay [6], 140 nM; in assay [7] it was 57 nM. Besides, the GI50 in assay [8] turned out to be 51 nM; in [9], 24 nM.

`COc1cc2c3c(n(CCCN4CCOCC4)c(=O)c2cc1OC)-c1ncccc1C3=O`: the inhibition entry in assay [1] was “Active”. The GI50 in assay [2] amounted to 300 nM; in [3] it was 220 nM; in assay [5], 100 nM; in assay [6], 370 nM; in [7] it was 520 nM; in [8], 310 nM. Besides, in assay [9], the GI50 was determined as 52 nM.

As to `COc1cc2c3c(n(CCCN(C)C)c(=O)c2cc1OC)-c1ccncc1C3=O`, the inhibition result in [1] was “Active”. Further, the GI50 is 6500 nM in assay [2]; 620 nM in assay [3]; 12000 nM in assay [4]; more than 100000 nM in [5]; 7400 nM in assay [6]; 8500 nM in [7]. Also, the GI50 in assay [8] turned out to be 2900 nM; in assay [9] it was 3900 nM.

As to `COc1cnc2c(c1)C(=O)c1c-2n(CCCN2CCOCC2)c(=O)c2cc([N+](=O)[O-])ccc12`, the inhibition result in assay [1] was “Active”. The GI50 in [2] worked out at 51 nM; in [3], 50 nM; in [4], 35 nM; in assay [5], 40 nM; in assay [6] it was 110 nM; in assay [7], 43 nM. The GI50 in assay [8] is 40 nM; in [9] it was 20 nM.

For the molecule `COc1cc2c3c(n(CCCN4CCOCC4)c(=O)c2cc1OC)-c1cnccc1C3=O`, the inhibition result in assay [1] is “Active”. Besides, the 50% growth inhibitory concentration (GI50) in [2] worked out at 6500 nM; in [3], 2500 nM; in assay [4], 40000 nM; in assay [5], 48000 nM; in [6], 24000 nM; in [7], 16000 nM. Also, the GI50 in assay [8] is 24000 nM; in assay [9], 4100 nM.

As for `COc1cc2c3c(n(CCCN4CCOCC4)c(=O)c2cc1OC)-c1ccncc1C3=O`, the inhibition entry in [1] was “Active”. Moreover, the GI50 is 5000 nM in assay [2]; 390 nM in assay [3]; more than 100000 nM in assay [4]; 85000 nM in assay [5]; 12000 nM in assay [6]; 5900 nM in assay [7]. In addition, the GI50 in assay [8] was 7600 nM; in assay [9], 1900 nM.

For the molecule `COc1ccc2c(n1)C(=O)c1c-2n(CCCN(C)C)c(=O)c2cc(OC)c(OC)cc12`, the inhibition entry in assay [1] was “Active”. For the same molecule, the “growth inhibition (GI)” value in assay [10], in assay [17], in [11], in assay [12], in assay [13] and in assay [14] was “Active” each time. The “growth inhibition (GI)” value in assay [15] and in assay [16] was “Active” in each case.

On to `COc1cc2c3c(n(CCCN(C)C)c(=O)c2cc1OC)-c1ncccc1C3=O`, for which, in assay [1], the inhibition entry is “Active”. Further, the GI50 worked out at 3400 nM in assay [2]; 1600 nM in [3]; 4100 nM in assay [4]; 13000 nM in assay [5]; 3600 nM in assay [6]; 3200 nM in assay [7]. Further, the GI50 in assay [8] worked out at 1700 nM; in [9], 440 nM.

Take `COc1cnc2c(c1)C(=O)c1c-2n(CCCN2CCOCC2)c(=O)c2ccccc12`: the inhibition entry in assay [1] is “Active”. The GI50 in assay [2] amounted to 4100 nM; in [3], 2500 nM; in [4], 3500 nM; in assay [5] it was 1700 nM; in assay [6], 6300 nM; in assay [7], 2600 nM. Further, the results for the GI50 in assay [8] and in assay [9] were 3600 nM and 600 nM, respectively.

For the molecule `COc1ccc2c(n1)C(=O)c1c-2n(CCCN2CCOCC2)c(=O)c2cc(OC)c(OC)cc12`, in assay [1], the inhibition entry was “Active”. The “growth inhibition (GI)” value in assay [10], in [17], in assay [11], in assay [13], in assay [14] and in assay [15] was “Active” in each case. In addition, in assay [16], the “growth inhibition (GI)” value is “Active”.

The values above are taken from ChEMBL document CHEMBL2021884, “Azaindenoisoquinolines as topoisomerase I inhibitors and potential anticancer agents: a systematic study of structure-activity relationships” (2012).
